Assay type in all cases: functional, cell-based
Test [1] concerns MCF7. Description: Cytotoxicity against human MCF7 cells assessed as inhibition of cell proliferation after 72 hrs by SRB assay. As to conditions: MCF7, 72 h. The method in brief: (§1)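 Sulforhodamine B (SRB) read-out of proliferation inhibition. Cells (A549 lung adenocarcinoma; MCF-7 breast cancer) were seeded 24 h before treatment, then exposed continuously to a range of compound concentrations for 72 h. Inhibition rates were derived from the SRB signal. Adriamycin served as the positive control.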

Test [2] concerns HL-60. Description: Cytotoxicity against human HL60 cells assessed as inhibition of cell proliferation after 72 hrs by MTT assay. As to conditions: HL-60, 72 h. The essentials: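 HL-60 promyelocytic leukemia cells were plated 24 h ahead, then exposed continuously to varying compound concentrations for 72 h. Proliferation inhibition was determined by MTT assay. Adriamycin served as the positive control.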

The subject of test [3] is A549. Briefly: Cytotoxicity against human A549 cells assessed as inhibition of cell proliferation after 72 hrs by SRB assay. As to conditions: A549, 72 h. The essentials:
as §1

Counter-ions that a name gives are not always drawn.

Regarding `C=C(C)[C@@]12OC3(c4ccccc4)O[C@@H]1[C@@H]1[C@@H]4O[C@]4(CO)[C@@H](O)[C@@]4(O)[C@@H](C[C@H](C)[C@@H]4O)[C@@]1(O3)[C@H](C)[C@@H]2OC(=O)c1ccccc1` [TRIGONOSIN B], the IC50 in test [1], in test [2] and in test [3] was greater than 10 µM in each case.
Regarding `C[C@H]1[C@@H]2CC[C@@H]1[C@H](OC(=O)c1ccccc1)/C=C/C=C/C(=O)O[C@H]1[C@@H](C)C[C@@H]3[C@]1(O)[C@H](O)[C@@]1(CO)O[C@H]1[C@H]1[C@H]4OC5(c6ccccc6)O[C@@H]([C@@H](C)[C@@]13O5)[C@@]4(O)[C@](C)(O)C2` [TRIGONOSIN E], the IC50 in test [1], in test [2] and in test [3] was greater than 10 µM each time.
`C[C@H]1[C@@H]2CC[C@@H]1[C@@H](OC(=O)c1ccccc1)/C=C/C=C/C(=O)O[C@H]1[C@@H](C)C[C@@H]3[C@]1(O)[C@H](O)[C@@]1(CO)O[C@H]1[C@H]1[C@H]4OC5(c6ccccc6)O[C@@H]([C@@H](C)[C@@]13O5)[C@@]4(O)[C@](C)(O)C2` [REDIOCIDE C]: the half-maximal inhibitory concentration (IC50) in test [1], in test [2] and in test [3] was greater than 10 µM each time.
As to `C=C(C)[C@@]1(OC(=O)c2ccccc2)[C@H](OC(C)=O)[C@@H]2[C@H](OC(C)=O)[C@]3(C)O[C@@]4([C@@H]3O)[C@@H](O)[C@@H](C)C[C@H]4[C@@]2(O)[C@H](C)[C@@H]1OC(C)=O` [TRIGONOSIN D], the IC50 in test [1], in test [2] and in test [3] was greater than 10 µM throughout.
`C=C(C)[C@@]12OC3(c4ccccc4)O[C@@H]1[C@@H]1[C@@H]4O[C@]4(C)[C@@H](O)[C@@]4(O)[C@@H](C[C@H](C)[C@@H]4O)[C@@]1(O3)[C@H](C)[C@@H]2OC(=O)c1ccccc1` [TRIGONOSIN A]: the concentration for half-maximal inhibition (IC50) in test [1], in test [2] and in test [3] was greater than 10 µM throughout.
`C=C(C)[C@@]12OC3(c4ccccc4)O[C@@H]1[C@@H]1[C@@H]4O[C@]4(C)[C@@H](O)[C@]4(O)C(=O)[C@@H](C)C[C@H]4[C@@]1(O3)[C@H](C)[C@@H]2OC(=O)c1ccccc1` [TRIGOXYPHIN B]: the 50% inhibitory concentration (IC50) in test [1], in test [2] and in test [3] was greater than 10 µM each time.
On to `COc1cccc2c1C(=O)c1c(O)c3c(c(O)c1C2=O)C[C@@](O)(C(=O)CO)C[C@@H]3O[C@H]1C[C@H](N)[C@H](O)[C@H](C)O1` [DOXORUBICIN HYDROCHLORIDE], for which the IC50 in test [1] was determined as 0.15 µM; in test [2], 0.13 µM; in test [3], 0.41 µM.
Take `C[C@H]1[C@@H]2CC[C@@H]1[C@@H](OC(=O)c1ccccc1)/C=C/C=C\C(=O)O[C@H]1[C@@H](C)C[C@@H]3[C@]1(O)[C@H](O)[C@@]1(CO)O[C@H]1[C@H]1[C@H]4OC5(c6ccccc6)O[C@@H]([C@@H](C)[C@@]13O5)[C@@]4(O)[C@](C)(O)C2` [TRIGONOSIN F]: the IC50 in test [1], in test [2] and in test [3] was greater than 10 µM throughout.
In the case of `C=C(C)[C@@]12OC3(c4ccccc4)O[C@@H]1[C@@H]1[C@@H]4O[C@]4(C)[C@@H](O)[C@]4(O)C(=O)C(C)=C[C@H]4[C@@]1(O3)[C@H](C)[C@@H]2OC(=O)c1ccccc1` [TRIGOXYPHIN A], the IC50 in test [1], in test [2] and in test [3] was greater than 10 µM each time.
For the compound `C=C(C)[C@@]12OC3(c4ccccc4)O[C@@H]1[C@@H]1[C@H](O)[C@@](C)(O)[C@@H](O)[C@@]4(O)[C@@H](C[C@H](C)[C@@H]4O)[C@@]1(O3)[C@H](C)[C@@H]2OC(=O)c1ccccc1` [TRIGONOSIN C], the IC50 in test [1], in test [2] and in test [3] was greater than 10 µM in each case.
On to `CC(C)CC(=O)O[C@H]1/C=C/C=C/C(=O)O[C@H]2[C@@H](C)C[C@@H]3[C@]2(O)[C@H](O)[C@@]2(CO)O[C@H]2[C@H]2[C@H]4OC5(c6ccccc6)O[C@@H]([C@@H](C)[C@@]23O5)[C@@]4(O)[C@](C)(O)C[C@H]2CC[C@H]1[C@H]2C` [REDIOCIDE A], for which the IC50 in test [1], in test [2] and in test [3] was greater than 10 µM in each case.
